Ki and Temperature decrease data for 13 compounds are collected here from ChEMBL document CHEMBL1125523, “Novel indolodioxanes with antihypertensive effects: potent ligands for the 5-HT1A receptor” (J Med Chem, 1992).

pKi: −log10 of the molar value.

Test [1] addresses T1, 5-hydroxytryptamine receptor 1A (Homo sapiens, UniProt P08908).
T1 sequence (P08908 whole entry): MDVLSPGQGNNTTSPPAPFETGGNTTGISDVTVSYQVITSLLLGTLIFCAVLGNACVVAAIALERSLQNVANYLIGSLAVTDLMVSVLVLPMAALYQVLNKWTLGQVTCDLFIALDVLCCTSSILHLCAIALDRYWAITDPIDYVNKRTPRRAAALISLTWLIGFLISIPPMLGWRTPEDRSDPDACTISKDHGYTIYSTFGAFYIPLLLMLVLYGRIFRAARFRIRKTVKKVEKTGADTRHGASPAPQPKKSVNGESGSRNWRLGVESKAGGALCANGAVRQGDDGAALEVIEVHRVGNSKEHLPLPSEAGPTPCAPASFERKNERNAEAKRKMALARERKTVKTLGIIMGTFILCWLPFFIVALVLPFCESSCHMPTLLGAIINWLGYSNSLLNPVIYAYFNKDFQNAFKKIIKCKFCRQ
Put plainly: Displacement of [3H]8-OH-DPAT from 5-hydroxytryptamine 1A receptor expressed in CHO cell membranes. In short, it runs like this: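 [3H]8-OH-DPAT (164.5 Ci/mmol, 1 nM) competition on CHO membranes expressing a cloned mammalian 5-HT1A receptor. Ten drug concentrations in duplicate. IC50 from a nonlinear single-site fit, converted to Ki with Cheng–Prusoff. Ki in nM ± SEM.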

The target of test [2] is Serotonin 2 (5-HT2) receptor (Homo sapiens, UniProt P41595+P28223+P28335). Put plainly: Binding affinity towards 5-hydroxytryptamine 2 receptor expressed in CHO cell membranes using [3H]ketanserin (60 Ci/mmol, 1 nM). In short, it runs like this:
(§1)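 Competition binding on membranes from CHO cells expressing a cloned mammalian 5-HT2 receptor, with [3H]ketanserin (60 Ci/mmol, 1 nM). Ten drug concentrations run in duplicate. IC50 from a nonlinear single-site fit, converted to Ki by Cheng–Prusoff. Ki reported in nM ± SEM.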

Test [3] deals with T2, Adrenergic receptor alpha-1 (Rattus norvegicus, UniProt P15823+P23944+P43140).
T2 sequence (P15823 whole entry): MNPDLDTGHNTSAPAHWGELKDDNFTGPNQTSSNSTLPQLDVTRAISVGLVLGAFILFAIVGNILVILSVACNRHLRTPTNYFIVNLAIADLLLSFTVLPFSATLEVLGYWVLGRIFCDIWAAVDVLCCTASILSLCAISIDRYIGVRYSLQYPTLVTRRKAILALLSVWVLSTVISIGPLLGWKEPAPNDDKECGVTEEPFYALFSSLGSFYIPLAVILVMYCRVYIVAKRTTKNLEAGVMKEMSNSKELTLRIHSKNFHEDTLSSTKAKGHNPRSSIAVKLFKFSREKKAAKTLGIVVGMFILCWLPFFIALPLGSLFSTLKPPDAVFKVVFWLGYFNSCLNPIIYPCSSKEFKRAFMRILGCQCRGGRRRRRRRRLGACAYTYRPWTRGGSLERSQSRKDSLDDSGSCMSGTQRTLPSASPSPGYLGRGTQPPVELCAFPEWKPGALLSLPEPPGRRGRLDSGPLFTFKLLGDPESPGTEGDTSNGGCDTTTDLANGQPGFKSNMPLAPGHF
T2 sequence (P23944 whole entry): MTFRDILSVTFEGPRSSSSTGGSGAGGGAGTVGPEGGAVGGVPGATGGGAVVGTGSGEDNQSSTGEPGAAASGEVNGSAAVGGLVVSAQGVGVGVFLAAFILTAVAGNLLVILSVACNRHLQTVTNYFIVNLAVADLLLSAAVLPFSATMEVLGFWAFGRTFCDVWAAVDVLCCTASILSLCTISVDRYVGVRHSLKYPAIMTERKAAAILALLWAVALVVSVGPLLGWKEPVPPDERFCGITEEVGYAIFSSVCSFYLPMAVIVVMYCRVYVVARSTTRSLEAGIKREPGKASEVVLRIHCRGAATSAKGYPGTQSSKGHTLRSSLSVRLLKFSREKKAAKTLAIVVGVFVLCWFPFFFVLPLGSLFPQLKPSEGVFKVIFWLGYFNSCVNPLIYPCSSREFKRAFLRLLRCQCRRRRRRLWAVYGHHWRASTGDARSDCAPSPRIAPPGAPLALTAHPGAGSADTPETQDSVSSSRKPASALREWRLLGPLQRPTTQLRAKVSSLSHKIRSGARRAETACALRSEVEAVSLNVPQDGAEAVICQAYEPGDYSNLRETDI
T2 sequence (P43140 whole entry): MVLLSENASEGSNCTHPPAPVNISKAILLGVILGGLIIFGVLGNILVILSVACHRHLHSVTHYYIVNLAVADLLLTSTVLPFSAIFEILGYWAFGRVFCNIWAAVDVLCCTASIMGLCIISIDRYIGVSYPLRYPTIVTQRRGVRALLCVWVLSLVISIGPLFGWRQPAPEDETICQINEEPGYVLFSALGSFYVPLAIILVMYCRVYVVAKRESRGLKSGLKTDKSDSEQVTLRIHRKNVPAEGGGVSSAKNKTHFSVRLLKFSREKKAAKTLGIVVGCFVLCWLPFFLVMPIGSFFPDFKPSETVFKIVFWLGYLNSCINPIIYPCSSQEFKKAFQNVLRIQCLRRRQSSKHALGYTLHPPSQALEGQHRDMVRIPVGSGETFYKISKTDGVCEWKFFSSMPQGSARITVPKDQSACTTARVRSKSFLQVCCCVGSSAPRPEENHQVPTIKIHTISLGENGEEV
Put plainly: Binding affinity towards Alpha-1 adrenergic receptor from rat whole brain using [3H]prazosin (18.1 Ci/mmol,0.9nanoM)as radioligand. A digest of the protocol:
(§2)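 Rat whole-brain membranes displaced by test drug from [3H]prazosin (18.1 Ci/mmol, 0.9 nM). Ten concentrations in duplicate. IC50 by nonlinear single-site fit, then Ki via Cheng–Prusoff. Ki given in nM ± SEM.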

The target in test [4] is T3, D(2) dopamine receptor (Homo sapiens, UniProt P14416). Put plainly: Binding affinity towards Dopamine receptor D2 from mammalian clones expressed in CHO cell membranes using 2 (86.1 Ci/mmol,1.7nanoM)as radioligand. A digest of the protocol:
(§3)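 Cloned mammalian D2 receptor in CHO cell membranes, radioligand [3H]U-86170 (86.1 Ci/mmol, 1.7 nM). Competition over ten drug concentrations in duplicate. IC50 from a single-site nonlinear fit, with Ki by Cheng–Prusoff. Values in nM ± SEM.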

In test [5] the test system is Mus musculus. Put plainly: Result of hypothermia assay carried in Charles river CF-1 male mice at a dose of 0.01 mg/kg (s.c. administration). In kind it is functional. A digest of the protocol: (§4)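 Male CF-1 mice (18–22 g), four per dose, individually caged. Rectal temperature (°F) taken before and 20 min after a 0.1 mL sc injection. A fall of 2 °F or more counted as a positive hypothermic response. Doses started at 30 mg/kg and were lowered by half-log steps.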

For test [6], the target named is T3, D(2) dopamine receptor. As to the kind of experiment: Compound was evaluated for the binding affinity towards Dopamine receptor D2 from mammalian clones expressed in CHO cell membranes using 2 (86.1 Ci/mmol,1.7nanoM)as radioligand. A digest of the protocol: as §3
Test [7] deals with Mus musculus. Put plainly: Result of hypothermia assay carried in Charles river CF-1 male mice at a dose of 1.3 mg/kg (s.c. administration). In kind it is functional. A digest of the protocol: (§5)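 CF-1 male mice (18–22 g), four per dose, caged individually. Rectal temperature (°F) taken before dosing and 20 min after. A drop of 2 °F or more counted as positive. Doses started at 30 mg/kg and fell by half-log steps until 0/4 mice responded. Route: sc, 0.1 mL; po, 0.2 mL by oral syringe. ED50 by Spearman-Kärber.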

Test [8] concerns Mus musculus. Put plainly: Result of hypothermia assay carried in Charles river CF-1 male mice at a dose of 1.7 mg/kg (oral administration). In kind it is functional. A digest of the protocol:
as §5

A short description of test [9]: Compound was evaluated for the binding affinity towards 5-hydroxytryptamine 2 receptor from mammalian clones expressed in CHO cell membranes using [3H]-ketanserin as radioligand. A digest of the protocol:
as §1

Test [10] concerns the target T2, Adrenergic receptor alpha-1. As to the kind of experiment: Compound was evaluated for the binding affinity towards Alpha-1 adrenergic receptor from rat whole brain using [3H]prazosin as radioligand. In short, it runs like this: as §2
The target in test [11] is T3, D(2) dopamine receptor. As to the kind of experiment: Compound was evaluated for the binding affinity towards Dopamine receptor D2 from mammalian clones expressed in CHO cell membranes using [3H]U-86170 as radioligand. A digest of the protocol:
as §3

The test system of test [12] is Mus musculus. As to the kind of experiment: Result of hypothermia assay carried in Charles river CF-1 male mice at a dose of 30 mg/kg (s.c. administration). Type of test: functional. In short, it runs like this:
as §4

Test [13] concerns Mus musculus. As to the kind of experiment: Result of hypothermia assay carried in Charles river CF-1 male mice at a dose of 17.3 mg/kg (s.c. administration). Type of test: functional. In short, it runs like this:
as §4

T3 sequence (P14416 whole entry): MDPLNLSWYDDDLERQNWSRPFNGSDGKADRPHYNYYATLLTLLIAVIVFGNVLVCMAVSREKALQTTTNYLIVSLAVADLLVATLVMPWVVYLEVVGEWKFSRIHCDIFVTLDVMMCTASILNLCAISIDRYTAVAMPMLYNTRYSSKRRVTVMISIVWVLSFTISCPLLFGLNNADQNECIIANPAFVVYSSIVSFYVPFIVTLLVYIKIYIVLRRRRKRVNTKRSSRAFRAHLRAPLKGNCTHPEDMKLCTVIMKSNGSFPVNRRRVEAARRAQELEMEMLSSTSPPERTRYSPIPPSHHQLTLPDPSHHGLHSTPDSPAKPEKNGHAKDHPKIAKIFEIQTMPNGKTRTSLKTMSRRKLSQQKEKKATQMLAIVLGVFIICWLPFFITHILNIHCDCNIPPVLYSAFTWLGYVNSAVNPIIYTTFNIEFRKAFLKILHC

The term pKi denotes −log10 of the Ki, conventionally taken in molar units. Low values mean a large Ki, high ones a small Ki. Broadly, the Ki is the dissociation constant of the complex between target and ligand, obtained from inhibition or displacement. A low value points to tighter binding. With `N#Cc1cc2c3c(ccc2[nH]1)OCC(CN1CCC2(CC1)C(=O)NCN2c1ccccc1)O3` (stereo unspecified), the pKi in test [1] was 9.30; at D(2) dopamine receptor [4], 8.82. In addition, the Ki in test [2] is reported as 281 nM; in test [3], 6 nM. In addition, the Temperature decrease in the test on Mus musculus [5] is on record as 13 degrees F.
Take `O=C1NCN(c2ccccc2)C12CCN(CC1COc3ccc4[nH]ccc4c3O1)CC2` (stereo unspecified): the pKi is 9.40 in test [1] and 9.70 at D(2) dopamine receptor [6].
With `CCOC(=O)C1CCN(CC2COc3ccc4[nH]c(C(=O)OC)cc4c3O2)CC1` (stereo unspecified), the figures for the pKi (in [1]; at D(2) dopamine receptor [4]) were 8.92 and 6.59, respectively. For the same compound, the Ki in test [2] is listed as 170 nM; in test [3], 12.3 nM.
With `COC(=O)c1cc2c3c(ccc2[nH]1)OCC(CNCCCc1ccccc1)O3` (stereo unspecified), the pKi in test [1] is 9.70; on D(2) dopamine receptor [4], 7.80. For the same compound, the values for the Ki in [2] and in test [3] were 38.7 nM and 0.6 nM, respectively. Further, the Temperature decrease in the test on Mus musculus [7] is on record as 13.6 degrees F; in the test on Mus musculus [8] it was 8.8 degrees F.
Take `COC(=O)c1cc2c3c(ccc2[nH]1)OCC(CN1CCC(n2c(O)nc4ccccc42)CC1)O3` (stereo unspecified): the figures for the pKi (in test [1]; at D(2) dopamine receptor [4]) were 9.22 and 8.17, respectively. In addition, the Ki in test [2] was 31.6 nM; in test [3] it was 1.8 nM.
As for `COC(=O)c1cc2c3c(ccc2[nH]1)OCC(CN1CCC2(CC1)C(=O)NCN2c1ccccc1)O3` (stereo unspecified), the pKi in [1] is 9.05; in [9], 6.19; at D(2) dopamine receptor [11], 8.51. The Ki in test [10] was 11.4 nM. Further, in the test with Mus musculus [12], the Temperature decrease came to 3.2 degrees F.
In the case of `O=C1NCN(c2ccccc2)C12CCN(CC1COc3ccc4[nH]c(CO)cc4c3O1)CC2` (stereo unspecified), the pKi in [1] was 9.22; on D(2) dopamine receptor [4], 8.70. Besides, the Ki is > 1722 nM in [2] and 8.8 nM in test [3].
Regarding `COC(=O)c1cc2c3c(ccc2[nH]1)OCC(CN1CCC(Nc2ccccc2)(C(N)=O)CC1)O3` (stereo unspecified), the figures for the pKi (in [1]; on D(2) dopamine receptor [4]) were 7.66 and < 6.41, respectively. The results for the Ki in test [2] and in test [3] were 171 nM and 19.8 nM, respectively.
In the case of `O=C(O)c1cc2c3c(ccc2[nH]1)OCC(CN1CCC2(CC1)C(=O)NCN2c1ccccc1)O3` (stereo unspecified), the negative logarithm of the Ki (pKi) in [1] was 7.75; on D(2) dopamine receptor [4], 7.24. Further, the Ki in [2] is recorded as > 1722 nM; in [3] it was > 862 nM. Besides, the Temperature decrease in the test on Mus musculus [13] is on record as 3.6 degrees F.
Take `O=C(NCCCc1ccccc1)c1cc2c3c(ccc2[nH]1)OCC(CNCCCc1ccccc1)O3` (stereo unspecified): the pKi is 8.80 in test [1] and 7.39 at D(2) dopamine receptor [4]. Also, the Ki in test [2] is on record as 27.6 nM; in test [3] it was 11.4 nM.
On to `O=C(OCc1ccccc1)c1cc2c3c(ccc2[nH]1)OCC(CN1CCC2(CC1)C(=O)NCN2c1ccccc1)O3` (stereo unspecified), for which the pKi in [1] was 9.00; at D(2) dopamine receptor [4] it was 8.24. Besides, the Ki in test [2] is 143 nM; in test [3], 30.4 nM. In addition, the Temperature decrease in the test on Mus musculus [13] is reported as 5.6 degrees F.
For the compound `CCCCOC(=O)c1cc2c3c(ccc2[nH]1)OCC(CN1CCC2(CC1)C(=O)NCN2c1ccccc1)O3` (stereo unspecified), the pKi is 8.52 in [1] and 8.24 on D(2) dopamine receptor [4]. Besides, the values for the Ki in test [2] and in test [3] were 92.6 nM and 39.6 nM, respectively.
For `NC(=O)c1cc2c3c(ccc2[nH]1)OCC(CN1CCC2(CC1)C(=O)NCN2c1ccccc1)O3` (stereo unspecified), the pKi in [1] was 9.52; on D(2) dopamine receptor [4] it was 8.74. For the same compound, the results for the Ki in [2] and in test [3] were > 1722 nM and 29.4 nM, respectively.
